According to ChEMBL document CHEMBL1142368, “The discovery of adamantyl-derived, inhaled, long acting beta(2)-adrenoreceptor agonists” (Bioorg Med Chem Lett, 2008):

What was measured:
[1] = species on record: Homo sapiens; assay: Selectivity for human recombinant adrenergic beta2 receptor over human recombinant adrenergic beta-1 receptor
In short: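 Cell-based functional agonist assay using recombinant human β2 receptor expressed in CHO cells, compared against human β1 receptor.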

[2] = Distribution coefficient, log D of the compound; format: physicochemical; details: octanol/water
[3] = Metabolic stability in human liver microsomes; format: ADME, Microsome; details: read-out: Stability
[4] = Volume of distribution in iv dosed rat; format: ADME, organism-based; details: in vivo
In short: (§1)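 Rats were given the compound intravenously, and volume of distribution, clearance and half life were determined from that dosing.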

[5] = Clearance in iv dosed rat; format: ADME, organism-based; details: in vivo; in short: as §1
[6] = Half life in iv dosed rat; format: ADME, organism-based; details: in vivo; in short: as §1
[7] = Oral bioavailability in rat; format: ADME, organism-based; details: in vivo
In short: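 Rats received the compound orally and intravenously in a crossover study.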

SMILES	Selectivity ratio [1]	logD [2]	half-life [3] [min]	Vd [4] [L/kg]	clearance [5] [mL/min/kg]	half-life [6] [min]	bioavailability [7] [%]
C[C@H](Cc1cccc(CC(=O)NCC2CCCCCC2)c1)NC[C@H](O)c1ccc(O)c(CO)c1	1890	2					
C[C@H](Cc1cccc(CC(=O)NC2C3CC4CC(C3)CC2C4)c1)NC[C@H](O)c1ccc(O)c(CO)c1 (stereo partly drawn)	451	2.1	2				
C[C@H](Cc1cccc(CC(=O)NC23CC4CC(CC(C4)C2)C3)c1)NC[C@H](O)c1ccc(O)c(CO)c1	2210	2.1	2	14	103	96	< 5
C[C@H](Cc1cccc(CC(=O)NC2CCCCCCC2)c1)NC[C@H](O)c1ccc(O)c(CO)c1	192	1.9	2				
C[C@H](Cc1cccc(CC(=O)NCc2ccc(Cl)c(Cl)c2)c1)NC[C@H](O)c1ccc(O)c(CO)c1	6340		4				
C[C@H](Cc1cccc(CC(=O)NCC23CC4CC(CC(C4)C2)C3)c1)NC[C@H](O)c1ccc(O)c(CO)c1	547	2.5	2				
C[C@H](Cc1cccc(CC(=O)NCC2CCCCC2)c1)NC[C@H](O)c1ccc(O)c(CO)c1	6790	1.5	3				
